# Assay results taken from ChEMBL document CHEMBL4665848, “Constituents of Bupleurum praealtum and Bupleurum veronense with Potential Immunomodulatory Activity” (J Nat Prod, 2020).
# Calls of active or inactive are those of the source. No cut-off for these calls is given here.
# Experiments:
# Peritoneal macrophage [1] = assay: Cytotoxicity against Wistar rat peritoneal macrophages assessed as reduction in cell viability at 10^-5 to 10^-1 mM after 24 hrs by MTT assay; type: cell-based; conditions: dose 0.00001-0.1 mM
# Procedure, shortened: (§1)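 Freshly isolated primary rat spleen lymphocytes and peritoneal macrophages, cultured separately. Read-out is MTT metabolism, taken as mitochondrial reductase activity. Values are mean percentages with SD, relative to RPMI-treated control cells.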
# [2] = Cytotoxicity against Wistar rat splenocytes assessed as reduction in cell viability at 10^-5 to 10^-1 mM after 24 hrs by MTT assay; type: tissue-based; conditions: splenocyte, dose 0.00001-0.1 mM; procedure, shortened: as §1
# Peritoneal macrophage [3] = assay: Cytotoxicity against Wistar rat peritoneal macrophages assessed as assessed as lysosomal activity at 10^-5 to 10^-1 mM after 24 hrs by neutral red dye-based assay; type: cell-based; conditions: dose 0.00001-0.1 mM
# Procedure, shortened: (§2)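 Freshly isolated primary rat splenocytes and peritoneal macrophages. Read-out is neutral red accumulation, taken as lysosomal function. Results are compared with RPMI-treated control cells.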
# [4] = Cytotoxicity against Wistar rat splenocytes assessed as lysosomal activity at 10^-5 to 10^-1 mM after 24 hrs by neutral red dye-based assay; type: tissue-based; conditions: splenocyte, dose 0.00001-0.1 mM; procedure, shortened: as §2
# Peritoneal macrophage [5] = assay: Inhibition of MPO in Wistar rat peritoneal macrophages assessed as oxidation of 1,2-diaminobenzene at 10^-5 to 10^-1 mM; type: tissue-based; conditions: dose mM 0.00001-0.1, time 24.0 hrs
# [6] = Cytotoxicity against Wistar rat splenocytes assessed as lysosomal activity at 100 uM after 24 hrs by neutral red dye-based assay; type: tissue-based; conditions: splenocyte; procedure, shortened: as §2
# Peritoneal macrophage [7] = assay: Cytotoxicity against Wistar rat peritoneal macrophages assessed as lysosomal activity at 10 to 100 uM after 24 hrs by neutral red dye-based assay; type: cell-based; conditions: dose 10-100 µM; procedure, shortened: as §2
# [8] = Cytotoxicity against Wistar rat splenocytes assessed as reduction in cell viability at 100 uM after 24 hrs by MTT assay; type: tissue-based; conditions: splenocyte; procedure, shortened: as §1
# Peritoneal macrophage [9] = assay: Cytotoxicity against Wistar rat peritoneal macrophages assessed as lysosomal activity at 100 uM after 24 hrs by neutral red dye-based assay; type: cell-based; procedure, shortened: as §2
# Peritoneal macrophage [10] = assay: Cytotoxicity against Wistar rat peritoneal macrophages assessed as reduction in cell viability at 100 uM after 24 hrs by MTT assay; type: cell-based; procedure, shortened: as §1
SMILES,Activity (Peritoneal macrophage [1]),Activity [2],Activity (Peritoneal macrophage [3]),Activity [4],inhibition (Peritoneal macrophage [5]),Activity [6],Activity (Peritoneal macrophage [7]),Activity [8],Activity (Peritoneal macrophage [9]),Activity (Peritoneal macrophage [10])
CC/C=C/C=C/C=C/C=C\CCCCOC(=O)[C@H](OC(C)=O)C(C)C,Non-Toxic,Non-Toxic,Non-Toxic,Non-Toxic,–,–,–,–,–,–
CC/C=C/C=C/C=C/C=C\CCCCOC(=O)[C@H](O)C(C)C,Non-Toxic,Non-Toxic,Non-Toxic,Non-Toxic,Active,–,–,–,–,–
COc1ccc(C[C@H]2COC(=O)[C@@H]2Cc2ccc(OC)c(OC)c2)cc1OC,–,–,–,–,–,Non-Toxic,Non-Toxic,–,–,–
CC/C=C/C=C/C=C/C=C/[C@@H]1CCC(=O)O1,–,–,–,–,Active,Toxic,–,Toxic,Toxic,Toxic
